Assay results taken from ChEMBL document CHEMBL4196129, “Structural Optimization and Characterization of Potent Analgesic Macrocyclic Analogues of Neurotensin (8-13)” (J Med Chem, 2018).
Activity calls are given as the source filed them. No cut-off for these calls is given here. Starred links: 1 amine or outer side, 2 acyl side, 3 side chain; linkers in the order of their positions; H or OH if unused. Positions of bridges follow the written chain, without caps; N, C: chain ends. Non-standard residues stand in square brackets, D forms with d. Residues, ends and D or L forms follow the SMILES beside them. *: point of attachment. X6 = C=CCc1cc(C[C@H](N[*:1])C(=O)[*:2])ccc1O; NMeR = CN[C@@H](CCCNC(=N)N)C(=O)O; X7 = C=CCCCCCCC(=O)*

Experiments:
[1] = system: Rattus norvegicus; experiment: Analgesic activity in formalin-induced Sprague-Dawley rat pain model assessed as inhibition of nociceptive response in right hind paw at 30 ug/kg, it measured for 21 to 60 mins; type: functional, organism-based
Method in brief: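 Male Sprague-Dawley rats dosed intrathecally at 30 µg/kg in 0.9% saline; 5 min later, 50 µl of 2% formaldehyde given into the right hind paw plantar surface. Weighted pain score (0-3) recorded per 3-min block over 60 min. Acute phase 0-9 min, inflammatory phase 21-60 min.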

[2] = system: Rattus norvegicus; experiment: Hypotensive activity in Sprague-Dawley rat assessed as reduction in arterial blood pressure in third phase at 0.01 mg/kg, iv measured every second up to 900 secs; type: functional, organism-based
Method in brief: (§1)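 Sprague-Dawley rats anesthetized with ketamine/xylazine (87:13 mg/kg, i.m.) on a heated pad. Compound given i.v. via jugular vein catheter at 0.01 mg/kg (1 mL/kg over 5-10 s); saline as control. Arterial pressure recorded each second for 900 s. Change in mean arterial pressure taken from basal level; n=3-5 rats.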

[3] = system: Rattus norvegicus; experiment: Hypotensive activity in Sprague-Dawley rat assessed as reduction in arterial blood pressure in first phase at 0.01 mg/kg, iv measured every second up to 900 secs
[4] = system: Rattus norvegicus; experiment: Induction of hypothermia in Sprague-Dawley rat assessed as reduction in body temperature at 30 ug/kg, it after 60 mins; type: functional, organism-based
Method in brief: (§2)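 Rectal thermistor temperature in adult Sprague-Dawley rats acclimatized 5 min/day for 3 days. Baseline taken, then readings every 10 min to 60 min after intrathecal dosing in 0.9% saline, at 0.3, 1, 3, 10 and 30 µg/kg for the dose-response series. Single-dose comparisons at 30 µg/kg read only at 60 min. Change from baseline per animal; AUC per dose used for ED50.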

[5] = Half life in rat plasma by UPLC-MS analysis; type: ADME, cell-free
Method in brief: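 Quenched with acetonitrile/ethanol (1:1) plus 0.5% nicotinamide, centrifuged and filtered. Parent peptide measured by UPLC-MS; half-life from a one-phase decay fit.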

[6] = molecular target: T1, Neurotensin receptor type 1 (Homo sapiens, UniProt P30989); experiment: Displacement of [125I]Tyr3-neurotensin from human NTS1 receptor expressed in CHOK1 cell membranes after 60 mins by gamma counting analysis
[7] = molecular target: T1, Neurotensin receptor type 1; experiment: Agonist activity at GFP10/beta-arrestin1-Rluc2 fused human NTS1 expressed in CHO-K1 cell membranes assessed as beta-arrestin1 recruitment after 20 mins by BRET assay; type: functional, cell-based
[8] = molecular target: T1, Neurotensin receptor type 1; experiment: Agonist activity at Galpha13-Rluc2/Gbeta1/GFP10-Ggamma1 fused human NTS1 expressed in CHO-K1 cell membranes assessed as Galpha13 activation after 5 mins by BRET assay; type: functional, cell-based
[9] = molecular target: T1, Neurotensin receptor type 1; experiment: Displacement of [125I]Tyr3-neurotensin from human NTS1 receptor (end Leu 194 residues) expressed in CHO cells; type: cell-based
Method in brief: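 Membranes from CHO-K1 cells stably expressing hNTS1 (15 µg) incubated with 45 pM 125I-[Tyr3]-NT in 50 mM Tris-HCl pH 7.5, 0.2% BSA. Analogue at 10^-11 to 10^-4 M for 60 min at 25°C, then filtration and gamma counting. Nonspecific binding defined with 10^-5 M NT(8-13).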

[10] = system: Rattus norvegicus; experiment: Analgesic activity in Sprague-Dawley rat assessed as increase in tail withdrawal latency at 1 ug/kg, it measured every 10 mins up to 60 mins by tail flick test; type: functional, organism-based
Method in brief: (§3)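 Adult male Sprague-Dawley rats (225-300 g), acclimatized 5 min/day for 3 days. Baseline tail-flick latency taken before injection. Dosing under light isoflurane anesthesia, intrathecal at L5-L6, compound in 0.9% saline; saline alone as control. Latency to heat (light beam) read every 10 min up to 60 min. %MPE taken at 10 min post-injection.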

[11] = system: Rattus norvegicus; experiment: Induction of hypothermia in it dosed Sprague-Dawley rat assessed as reduction in body temperature measured every 10 mins up to 60 mins; type: functional; method in brief: as §2
[12] = system: Rattus norvegicus; experiment: Analgesic activity in Sprague-Dawley rat assessed as increase in tail withdrawal latency at 10 ug/kg, it measured every 10 mins up to 60 mins by tail flick test; type: functional, organism-based; method in brief: as §3
[13] = system: Rattus norvegicus; experiment: Induction of hypothermia in Sprague-Dawley rat assessed as reduction in body temperature at 0.3 to 30 ug/kg, it after 60 mins; type: functional, organism-based; method in brief: as §2
[14] = system: Rattus norvegicus; experiment: Analgesic activity in it dosed Sprague-Dawley rat assessed as increase in tail withdrawal latency measured every 10 mins up to 60 mins by tail flick test; type: functional; method in brief: as §3
[15] = system: Rattus norvegicus; experiment: Analgesic activity in Sprague-Dawley rat assessed as increase in tail withdrawal latency at 30 ug/kg, it measured every 10 mins up to 60 mins by tail flick test; type: functional, organism-based; method in brief: as §3
[16] = molecular target: T1, Neurotensin receptor type 1; experiment: Displacement of [3H]-neurotensin from NTS1 receptor (unknown origin) after 20 mins by liquid scintillation counting analysis
[17] = system: Rattus norvegicus; experiment: Analgesic activity in Sprague-Dawley rat assessed as increase in tail withdrawal latency at 30 ug/kg, it measured at 10 mins post injection by tail flick test relative to control; type: functional; method in brief: as §3
[18] = system: Rattus norvegicus; experiment: Hypotensive activity in Sprague-Dawley rat assessed as reduction in arterial blood pressure in first phase at 0.01 mg/kg, iv measured every second up to 900 secs; type: functional; method in brief: as §1
[19] = molecular target: T1, Neurotensin receptor type 1; experiment: Agonist activity at GFP10/beta-arrestin2-Rluc2 fused human NTS1 expressed in CHO-K1 cell membranes assessed as beta-arrestin2 recruitment after 20 mins by BRET assay; type: functional, cell-based
[20] = molecular target: T1, Neurotensin receptor type 1; experiment: Agonist activity at Galphaq-Rluc2/Gbeta1/GFP10-Ggamma1 fused human NTS1 expressed in CHO-K1 cell membranes assessed as Galphaq activation after 5 mins by BRET assay; type: functional, cell-based

T1 sequence (P30989 whole entry, the tested form may be a part): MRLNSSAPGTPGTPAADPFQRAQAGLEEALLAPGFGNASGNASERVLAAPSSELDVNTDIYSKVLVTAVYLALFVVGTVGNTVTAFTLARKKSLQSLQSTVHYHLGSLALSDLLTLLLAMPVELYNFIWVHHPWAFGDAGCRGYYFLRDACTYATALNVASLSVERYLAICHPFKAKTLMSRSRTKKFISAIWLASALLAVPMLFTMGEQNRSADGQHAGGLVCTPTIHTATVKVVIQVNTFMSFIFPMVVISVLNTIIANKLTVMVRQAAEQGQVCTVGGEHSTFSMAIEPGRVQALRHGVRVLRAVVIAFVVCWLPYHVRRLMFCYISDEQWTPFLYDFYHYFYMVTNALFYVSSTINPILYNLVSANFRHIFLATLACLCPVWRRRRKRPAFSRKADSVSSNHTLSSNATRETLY

Structure (SMILES): CCOC(=O)[C@H](CC(C)C)NC(=O)[C@@H](NC(=O)[C@H](Cc1c[nH]c2ccccc12)NC(=O)[C@H]1CCCN1C(=O)[C@H](CCCCN)NC(=O)[C@@H](N)CCCCN)C(C)(C)C
- Activity [1]: Active
- Activity [2]: Active
- Activity [3]: Active
- deltaT [4]: 2 °C

Structure (SMILES): CC[C@H](C)[C@H](NC(=O)[C@@H]1Cc2ccc(O)c(c2)CC=CCCCNCCCC[C@H](N)C(=O)N[C@@H](CCCCN)C(=O)N2CCC[C@H]2C(=O)N1)C(=O)N[C@@H](CC(C)C)C(=O)O
- half-life [5]: 0.3 h

Structure (SMILES): CC[C@H](C)[C@H](NC(=O)[C@@H]1Cc2ccc(O)c(c2)CC=CCCNCCCC[C@H](N)C(=O)N[C@@H](CCCCN)C(=O)N2CCC[C@H]2C(=O)N1)C(=O)N[C@@H](CC(C)C)C(=O)O
- half-life [5]: 0.25 h

Structure (SMILES): CC[C@H](C)[C@H](NC(=O)[C@@H]1Cc2ccc(O)c(c2)CC=CCCCCCCC(=O)N[C@@H](CCCCN)C(=O)N2CCC[C@H]2C(=O)N1)C(=O)N[C@@H](CC(C)C)C(=O)O
- Ki [6]: 5600 nM
- EC50 ([7]; cho-k1): 1500 nM
- EC50 ([8]; cho-k1): 433 nM

Structure (SMILES): CC[C@H](C)[C@H](NC(=O)[C@@H]1Cc2ccc(cc2)OCCCCCC(=O)N[C@@H](CCCNC(=N)N)C(=O)N2CCC[C@H]2C(=O)N1)C(=O)N[C@@H](CC(C)C)C(=O)O
- Ki [9]: 450 nM

Structure (SMILES): CC[C@H](C)[C@H](NC(=O)[C@H]1Cc2ccc(O)c(c2)CC=CCNCCC[C@@H](N)C(=O)N[C@@H](CCCCN)C(=O)N2CCC[C@H]2C(=O)N1)C(=O)N[C@@H](CC(C)C)C(=O)O
- Activity [1]: Active
- Activity [10]: inactive
- Activity [11]: Dose-dependent effect
- Activity [12]: Active
- Activity [2]: inactive
- deltaT [13]: 2 °C
- Activity [14]: Dose-dependent effect
- Activity [15]: Active
- Activity [3]: Active

Structure (SMILES): CC(C)C[C@H](NC(=O)[C@@H]1CCC(=O)N[C@@H](CCCNC(=N)N)C(=O)N[C@@H](CCCCN)C(=O)N2CCC[C@H]2C(=O)N[C@@H](Cc2c[nH]c3ccccc23)C(=O)N1)C(=O)O (RKPWEL-OH; lactam N-5)
- Ki [16]: 190 nM

Structure (SMILES): CC[C@H](C)[C@H](NC(=O)[C@@H]1Cc2ccc(O)c(c2)CC=CCCCCCC[C@](C)(N)C(=O)N[C@@H](CCCCN)C(=O)N2CCC[C@H]2C(=O)N1)C(=O)N[C@@H](CC(C)C)C(=O)O [listing 1 of 2 here]
- MPE [17]: 70%
- Activity [18]: 25 mmHg

Structure (SMILES): CC[C@H](C)[C@H](NC(=O)[C@@H]1Cc2ccc(O)c(c2)CC=CCNCCC[C@H](N)C(=O)N[C@@H](CCCCN)C(=O)N2CCC[C@H]2C(=O)N1)C(=O)N[C@@H](CC(C)C)C(=O)O [listing 1 of 2 here]
- ED50 [11]: 1.96 µg/kg
- ED50 [14]: 4.63 µg/kg
- MPE [17]: 50%
- Activity [18]: 25 mmHg

Structure (SMILES): CC[C@H](C)[C@H](NC(=O)[C@H]1Cc2ccc(O)c(c2)CC=CCCCCCC[C@](C)(N)C(=O)N[C@@H](CCCCN)C(=O)N2CCC[C@H]2C(=O)N1)C(=O)N[C@@H](CC(C)C)C(=O)O
- Activity [1]: Active
- Activity [2]: inactive
- Activity [15]: Active
- Activity [3]: Active
- deltaT [4]: 2 °C

Structure (SMILES): CC[C@H](C)[C@H](NC(=O)[C@@H]1Cc2ccc(O)c(c2)CC=CCNCC[C@H](N)C(=O)N[C@@H](CCCCN)C(=O)N2CCC[C@H]2C(=O)N1)C(=O)N[C@@H](CC(C)C)C(=O)O
- half-life [5]: 2.5 h

Structure (SMILES): CCOC(=O)[C@H](CC(C)C)NC(=O)[C@@H](NC(=O)[C@H](Cc1c[nH]c2ccccc12)NC(=O)[C@@H]1CCCN1C(=O)[C@H](CCCCN)NC(=O)[C@@H](N)CCCCN)C(C)(C)C [listing 1 of 2 here]
- Ki [6]: 159 nM

Structure (SMILES): CC[C@H](C)[C@H](NC(=O)[C@@H]1Cc2ccc(O)c(c2)CC=CCNCCCCCC(=O)N[C@@H](CCCCN)C(=O)N2CCC[C@H]2C(=O)N1)C(=O)N[C@@H](CC(C)C)C(=O)O
- Ki [6]: 656 nM
- EC50 [7]: 96 nM
- half-life [5]: 24 h

Structure (SMILES): CC(C)C[C@H](NC(=O)[C@@H]1CCC(=O)NCC(=O)N(C)[C@@H](CCCNC(=N)N)C(=O)N[C@@H](CCCCN)C(=O)N2CCC[C@H]2C(=O)N[C@@H](Cc2c[nH]c3ccccc23)C(=O)N1)C(=O)O (G[NMeR]KPWEL-OH; lactam N-6)
- Ki [16]: 3500 nM

Structure (SMILES): CC[C@H](C)[C@H](NC(=O)[C@@H]1Cc2ccc(O)c(c2)CC=CCNCCCC[C@@H](N)C(=O)N[C@@H](CCCCN)C(=O)N2CCC[C@H]2C(=O)N1)C(=O)N[C@@H](CC(C)C)C(=O)O
- half-life [5]: 24 h

Structure (SMILES): CC[C@H](C)[C@H](NC(=O)[C@@H]1Cc2ccc(O)c(c2)CC=CCCCCCC[C@](C)(N)C(=O)N[C@@H](CCCCN)C(=O)N2CCC[C@H]2C(=O)N1)C(=O)N[C@@H](CC(C)C)C(=O)O [listing 2 of 2 here]
- EC50 [19]: 28 nM
- half-life [5]: 24 h

Structure (SMILES): CC[C@H](C)[C@H](NC(=O)[C@@H]1Cc2ccc(O)c(c2)CC=CCN(S(=O)(=O)c2ccccc2[N+](=O)[O-])CCCC[C@H](N)C(=O)N[C@@H](CCCCN)C(=O)N2CCC[C@H]2C(=O)N1)C(=O)N[C@@H](CC(C)C)C(=O)O
- half-life [5]: 1.4 h

Structure (SMILES): CC[C@H](C)[C@H](NC(=O)[C@@H]1Cc2ccc(O)c(c2)CC=CCNCCC[C@H](N)C(=O)N[C@@H](CCCCN)C(=O)N2CCC[C@H]2C(=O)N1)C(=O)N[C@@H](CC(C)C)C(=O)O [listing 2 of 2 here]
- EC50 [7]: 4 nM
- half-life [5]: 0.5 to 0.65 h
- EC50 [20]: 3 nM
- EC50 [8]: 11 nM

Structure (SMILES): CCOC(=O)[C@H](CC(C)C)NC(=O)[C@@H](NC(=O)[C@H](Cc1c[nH]c2ccccc12)NC(=O)[C@@H]1CCCN1C(=O)[C@H](CCCCN)NC(=O)[C@@H](N)CCCCN)C(C)(C)C [listing 2 of 2 here]
- MPE [17]: 75%
- Activity [18]: 25 mmHg

Structure (SMILES): C=CCCCCCCC(=O)N[C@@H](CCCCN)C(=O)N1CCC[C@H]1C(=O)N[C@@H](Cc1ccc(O)c(CC=C)c1)C(=O)N[C@H](C(=O)N[C@@H](CC(C)C)C(=O)O)[C@@H](C)CC (X7-KP[X6]IL-OH)
- Ki [6]: > 10000 nM

Structure (SMILES): C=CCNCCCC[C@H](N)C(=O)N[C@@H](CCCCN)C(=O)N1CCC[C@H]1C(=O)N[C@@H](Cc1ccc(O)c(CC=C)c1)C(=O)N[C@H](C(=O)N[C@@H](CC(C)C)C(=O)O)[C@@H](C)CC
- EC50 [19]: 9 nM
- EC50 [7]: 15 nM
- half-life [5]: 0.0833 h
- EC50 [20]: 7 nM
